Published values from different studies.
Protocols differ between the studies behind these lines.
LCK: Tyrosine-protein kinase Lck (LCK, Homo sapiens, UniProt P06239)
LCK phosphorylated: Tyrosine-protein kinase Lck, phosphorylated (LCK, Homo sapiens, UniProt P06239)

| Compound | target | effect on | action | technique | tested at | quantity | result |
| --- | --- | --- | --- | --- | --- | --- | --- |
| CCOc1cc(-c2nncn2C)ccc1Nc1ncc2cc(C)nc(NCC(C)(C)C)c2n1 | LCK | enzyme activity | inhibitor | FRET | 1 µM | inhibition | < 15% |
| C[C@H](NC(=O)c1cnc2n1[C@](C)(Cc1ccc(C#N)cc1)C(=O)N2c1cc(Cl)c(F)c(Cl)c1)C(=O)NC1(c2ccccn2)CC1 | LCK | cell-free assay | – | competition with immobilised ligand | 1 µM | remaining binding | 100% |
| CCCS(=O)(=O)Nc1ccc(F)c(C(=O)c2c[nH]c3ncc(-c4ccc(Cl)cc4)cc23)c1F | LCK | enzyme activity | inhibitor | – | 1 µM | inhibition | < 10% |
| CS(=O)(=O)N1CCCC(NC(=O)[C@H](CCC2CCCCC2)NC(=O)c2ccc(CNc3ncnc4c3nnn4-c3ccccc3)cc2)C1 (some centres unmarked) | LCK | cell-free assay | – | competition with immobilised ligand | 0.1 µM | remaining binding | 100% |
| N[C@H]1CCN(c2nccc(-c3cnn4ncccc34)n2)C1 | LCK | cell-free assay | – | – | 1 µM | remaining signal | 90% |
| CNC(=O)c1cc2c(Oc3ccc(NC(=O)C4(C(=O)Nc5ccc(F)cc5)CC4)cc3)ccnc2cc1OC | LCK phosphorylated | enzyme activity | inhibitor | radiometric | 1 µM | inhibition | 97% |
| Cc1ccc(C(=O)NCc2ccsc2)cc1C#Cc1cn(C(C)C)c2ncnc(N)c12 | LCK phosphorylated | enzyme activity | inhibitor | – | 1 µM | activity vs control | 2% |
| CN(C)CC#Cc1ccc(OCCCc2sc(N3CCc4cccc(C(=O)Nc5nc6ccccc6s5)c4C3)nc2C(=O)O)c(F)c1 | LCK | cell-free assay | – | competition with immobilised ligand | 1 µM | remaining binding | 100% |
| CC/C(=N\NC(=O)NCc1cccc(O)c1)c1ccc(O)c(C)c1O | LCK | enzyme activity | inhibitor | – | 0.1 µM | inhibition | 2% |
| Cc1cc(NC(=O)c2cccc3cc(-c4cccc5[nH]nc(N)c45)ccc23)ccc1F | LCK | enzyme activity | inhibitor | – | 0.1 µM | activity vs control | 90% |
| CCS(=O)(=O)c1cc2cc(C[C@@](O)(CC(C)(C)c3ccc(F)cc3C(N)=O)C(F)(F)F)[nH]c2cn1 | LCK | cell-free assay | – | competition with immobilised ligand | 1 µM | remaining binding | 81% |
| CN(c1nccc(-c2cnn3ncccc23)n1)C1CC1 | LCK | cell-free assay | – | – | 1 µM | remaining signal | 98% |
| c1cc(-c2cnn3cc(-c4ccc(OCCN5CCCCC5)cc4)cnc23)ccn1 | LCK | enzyme activity | inhibitor | – | 0.5 µM | activity vs control | 51.8% |
| COc1cc2ncnc(Nc3ccc(Oc4ccccc4)cc3C)c2cc1OC | LCK | enzyme activity | inhibitor | – | 1 µM | inhibition | 92% |
| NS(=O)(=O)c1cc(NC(=O)Cc2ccccc2)ccc1Oc1cccc(Cl)c1 | LCK | cell-free assay | – | competition with immobilised ligand | 1 µM | remaining binding | 70% |
| CN(C)C1CCN(CC#Cc2nn(C3CCCC3)c3nc(NCc4ccccc4)ncc23)C1 (centres unmarked) | LCK | enzyme activity | inhibitor | FRET | 1 µM | inhibition | 31% |
| CSc1nc(C)c(-c2ccnc(Nc3ccc(N4CCOCC4)cc3)c2)[nH]1 | LCK | enzyme activity | inhibitor | – | 10 µM | inhibition | 15.8% |
| CNCc1ccc(-c2cc(-c3nc(-c4ccc(S(=O)(=O)C(C)C)cc4)cnc3N)on2)cc1 | LCK | enzyme activity | inhibitor | – | 0.4 µM | inhibition | 42% |
| COc1cc(-c2cn(C3CCc4c(F)cccc4N(CC(F)(F)F)C3=O)nn2)ccc1-n1cnc(C)c1 (centres unmarked) | LCK | cell-free assay | – | competition with immobilised ligand | 1 µM | remaining binding | 100% |
| C=CC(=O)Nc1cc(Nc2nccc(Nc3cc(Cl)c(F)cc3C(C)(C)O)n2)c(OC)cc1N1CC[C@@H](N(C)C)C1 | LCK phosphorylated | enzyme activity | inhibitor | – | 1 µM | inhibition | 5% |
| Cc1ccc(Nc2nccc(N(C)c3ccc4c(C)n(C)nc4c3)n2)cc1S(N)(=O)=O | LCK | enzyme activity | inhibitor | – | 0.3 µM | inhibition | 59% |
| c1nc2c(Nc3ccc4c(c3)OCCO4)nc(Nc3ccc4c(c3)OCCO4)nc2[nH]1 | LCK | enzyme activity | inhibitor | – | 10 µM | activity vs control | 2.1% |
| O=C(Nc1cccnn1)N1CC(C/C=C/c2cncc(Oc3ccc(C(F)(F)F)cn3)n2)C1 | LCK | cell-free assay | – | competition with immobilised ligand | 1 µM | remaining binding | 100% |
| FC(F)(F)Oc1cccc(-c2cnc3ccc(-c4ccncc4)nn23)c1 | LCK | enzyme activity | inhibitor | radiometric | 5 µM | activity vs control | 25% |
| CC1CCCN1c1nccc(-c2cnn3ncccc23)n1 (centres unmarked) | LCK | cell-free assay | – | – | 1 µM | remaining signal | 100% |
| CC(C)(C)n1nc(Cc2cccc3ccccc23)c2c(N)ncnc21 | LCK | enzyme activity | inhibitor | – | 0.5 µM | activity vs control | 80.4% |
